Experimental data published in ChEMBL document CHEMBL1126834, “Chemistry, binding affinities, and behavioral properties of a new class of "antineophobic" mitochondrial DBI receptor complex (mDRC) ligands” (J Med Chem, 1993).

Columns and labels:
Cannabinoid receptor 1 = Cannabinoid receptor 1 (Rattus norvegicus, UniProt P20272); experiment: Inhibitory activity, measured by displacement [3H]CP-55940 from cannabinoid receptor (CB1) in rat brain; assay type: tissue-based
[1] = Inhibitory activity at GABA B receptor, measured by the ability to displace [3H]baclofen from GABA B receptor in rat brain; assay type: tissue-based
[2] = target: GABA-A receptor; anion channel; experiment: Inhibitory activity at GABA A receptor, measured by the ability to displace [35S]TBPS from GABA A receptor in rat brain; assay type: tissue-based
[3] = target: GABA-A receptor; anion channel; experiment: Inhibitory activity at GABA A receptor, measured by the ability to displace [3H]GABA from GABA A receptor in rat brain; assay type: tissue-based
[4] = target: GABA-A receptor; anion channel; experiment: Inhibitory activity at GABA A receptor, measured by the ability to displace [3H]flumazenil from GABA A receptor in rat brain; assay type: tissue-based
[5] = target: GABA-A receptor; anion channel; experiment: Inhibitory activity at GABA A receptor, measured by the ability to displace [3H]zolpidem from GABA A receptor in rat brain; assay type: tissue-based
[6] = target: T1, Gastrin/cholecystokinin type B receptor (Rattus norvegicus, UniProt P30553); experiment: Inhibitory activity by measuring its ability to displace [3H]L-365260 from cholecystokinin receptor in rat brain; assay type: tissue-based
T1 sequence (P30553 whole entry): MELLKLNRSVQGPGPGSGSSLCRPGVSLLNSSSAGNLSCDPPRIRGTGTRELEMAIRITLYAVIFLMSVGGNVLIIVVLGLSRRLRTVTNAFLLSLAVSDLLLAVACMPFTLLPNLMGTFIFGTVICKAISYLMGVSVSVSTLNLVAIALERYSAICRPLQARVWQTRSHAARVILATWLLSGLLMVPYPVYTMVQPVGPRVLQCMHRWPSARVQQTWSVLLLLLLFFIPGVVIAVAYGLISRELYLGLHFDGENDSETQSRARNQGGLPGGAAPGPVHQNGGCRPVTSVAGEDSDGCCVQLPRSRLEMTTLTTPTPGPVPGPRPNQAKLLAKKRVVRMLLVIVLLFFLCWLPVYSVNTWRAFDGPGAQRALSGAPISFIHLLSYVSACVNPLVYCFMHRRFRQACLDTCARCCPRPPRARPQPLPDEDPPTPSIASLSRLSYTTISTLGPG

[7] = target: Adrenergic receptor alpha; experiment: Inhibitory activity by measuring its ability to displace [3H]WB-4101 from alpha-adrenergic receptor in rat brain; assay type: tissue-based
[8] = target: Adrenergic receptor alpha; experiment: Inhibitory activity by measuring its ability to displace [3H]clonidine from alpha-adrenergic receptor in rat brain; assay type: tissue-based
Adrenergic receptor beta = Adrenergic receptor beta (Rattus norvegicus, UniProt P18090+P10608+P26255); experiment: Inhibitory activity by measuring its ability to displace [125I]pindolol from beta-adrenergic receptor in rat brain; assay type: tissue-based
[9] = Inhibitory activity by measuring its ability to displace [3H]glycine from glycine receptor in rat brain; assay type: tissue-based
Glutamate NMDA receptor = experiment: Inhibitory activity by measuring its ability to displace [3H]-MK-801 from glutamate(NMDA) receptor in rat brain; assay type: tissue-based
[10] = Tested for inhibitory activity by measuring its ability to displace [3H]AMPA from glutamate (non-NMDA) receptor in rat brain; assay type: tissue-based
[11] = Inhibitory activity by measuring its ability to displace [3H]spiperone from dopamine or serotonin 5-HT-1 receptors in rat brain; assay type: tissue-based
Translocator protein = Translocator protein (Rattus norvegicus, UniProt P16257); experiment: Binding affinity against mitochondrial DBI complex (peripheral benzodiazepine receptor) using primary cultures of glial cells
Sequence of Translocator protein (P16257 whole entry, looked up): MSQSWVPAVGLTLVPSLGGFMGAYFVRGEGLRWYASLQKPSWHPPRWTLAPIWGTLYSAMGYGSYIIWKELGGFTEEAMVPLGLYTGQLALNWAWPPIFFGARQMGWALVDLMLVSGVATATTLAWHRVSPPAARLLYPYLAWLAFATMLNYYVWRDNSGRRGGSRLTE
Outline: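 Glia from cerebella of 8-day-old Sprague–Dawley rat pups, trypsin-dissociated and grown 14 days (~95% astroglia). Cells lysed in 50 mM Hepes pH 7.4, 4 μg protein per tube. Incubated with [3H]4'-chlorodiazepam and competitor for 90 min at 4 °C, then filtered. Nonspecific binding defined with 10 μM 4'-chlorodiazepam. Triplicate competition curves; IC50 by nonlinear regression, converted to Ki (Bylund–Yamamura).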

Sequence of Cannabinoid receptor 1 (P20272 whole entry): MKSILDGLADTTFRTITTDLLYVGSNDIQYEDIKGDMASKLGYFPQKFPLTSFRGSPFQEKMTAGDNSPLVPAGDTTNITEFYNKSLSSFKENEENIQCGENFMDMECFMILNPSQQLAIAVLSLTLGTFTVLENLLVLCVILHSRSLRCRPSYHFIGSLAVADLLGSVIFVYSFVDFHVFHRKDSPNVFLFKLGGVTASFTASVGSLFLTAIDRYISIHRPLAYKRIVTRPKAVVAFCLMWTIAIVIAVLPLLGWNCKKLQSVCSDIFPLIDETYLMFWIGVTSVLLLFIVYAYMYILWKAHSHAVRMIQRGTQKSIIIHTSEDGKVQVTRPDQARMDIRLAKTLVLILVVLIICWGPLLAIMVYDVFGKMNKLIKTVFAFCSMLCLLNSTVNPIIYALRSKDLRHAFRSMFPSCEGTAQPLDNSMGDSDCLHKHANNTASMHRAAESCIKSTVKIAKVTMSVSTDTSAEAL

Row | Compound | IC50 (Cannabinoid receptor 1) [nM] | IC50 [1] [nM] | IC50 [2] [nM] | IC50 [3] [nM] | IC50 [4] [nM] | IC50 [5] [nM] | IC50 [6] [nM] | IC50 [7] [nM] | IC50 [8] [nM] | IC50 (Adrenergic receptor beta) [nM] | IC50 [9] [nM] | IC50 (Glutamate NMDA receptor) [nM] | IC50 [10] [nM] | IC50 [11] [nM] | Ki (Translocator protein) [nM]
1 | CCCN(CCC)C(=O)Cc1c(-c2ccc(C)cc2)[nH]c2ccc(C)cc12 | > 1000 | > 1000 | > 1000 | > 1000 | > 1000 | > 1000 | > 1000 | > 1000 | > 1000 | > 1000 | > 1000 | > 1000 | > 1000 | > 1000 | 66
2 | CCCCCCN(CCCCCC)C(=S)Cc1c(-c2ccc(F)cc2)[nH]c2ccccc12 | > 1000 | > 1000 | > 1000 | > 1000 | > 1000 | > 1000 | > 1000 | > 1000 | > 1000 | > 1000 | > 1000 | > 1000 | > 1000 | > 1000 | > 1000
3 | CCCN(CCC)C(=O)Cc1c(-c2cccs2)[nH]c2ccccc12 | > 1000 | > 1000 | > 1000 | > 1000 | > 1000 | > 1000 | > 1000 | > 1000 | > 1000 | > 1000 | > 1000 | > 1000 | > 1000 | > 1000 | 304
4 | CCCN(CCC)C(=O)Cc1c(-c2ccccc2)[nH]c2c(F)cccc12 | > 1000 | > 1000 | > 1000 | > 1000 | > 1000 | > 1000 | > 1000 | > 1000 | > 1000 | > 1000 | > 1000 | > 1000 | > 1000 | > 1000 | 211
5 | CN(C)C(=O)Cc1c(-c2ccccc2)[nH]c2ccccc12 | > 1000 | > 1000 | > 1000 | > 1000 | > 1000 | > 1000 | > 1000 | > 1000 | > 1000 | > 1000 | > 1000 | > 1000 | > 1000 | > 1000 | 170
6 | CCCN(CCC)C(=O)Cc1c(-c2ccccc2)[nH]c2ccccc12 | > 1000 | > 1000 | > 1000 | > 1000 | > 1000 | > 1000 | > 1000 | > 1000 | > 1000 | > 1000 | > 1000 | > 1000 | > 1000 | > 1000 | 100
7 | CCCN(CCC)C(=O)Cc1c2n(c3ccccc13)CCCc1ccccc1-2 | > 1000 | > 1000 | > 1000 | > 1000 | > 1000 | > 1000 | > 1000 | > 1000 | > 1000 | > 1000 | > 1000 | > 1000 | > 1000 | > 1000 | 328
8 | O=C(Cc1c(-c2ccccc2)[nH]c2ccccc12)N1CCCC1 | > 1000 | > 1000 | > 1000 | > 1000 | > 1000 | > 1000 | > 1000 | > 1000 | > 1000 | > 1000 | > 1000 | > 1000 | > 1000 | > 1000 | 338
9 | CCCCCCN(C)C(=O)Cc1c(-c2ccc(F)cc2)[nH]c2ccccc12 | > 1000 | > 1000 | > 1000 | > 1000 | > 1000 | > 1000 | > 1000 | > 1000 | > 1000 | > 1000 | > 1000 | > 1000 | > 1000 | > 1000 | 135
10 | CCCN(CCC)C(=O)Cc1c(-c2ccc(Cl)cc2)[nH]c2ccccc12 | > 1000 | > 1000 | > 1000 | > 1000 | > 1000 | > 1000 | > 1000 | > 1000 | > 1000 | > 1000 | > 1000 | > 1000 | > 1000 | > 1000 | 66
11 | Cc1ccc(-c2[nH]c3ccc(C)cc3c2CC(=O)N(C)C)cc1 | > 1000 | > 1000 | > 1000 | > 1000 | > 1000 | > 1000 | > 1000 | > 1000 | > 1000 | > 1000 | > 1000 | > 1000 | > 1000 | > 1000 | 150
12 | O=C(Cc1c(-c2ccc(F)cc2)[nH]c2ccccc12)Nc1ccccc1Br | > 1000 | > 1000 | > 1000 | > 1000 | > 1000 | > 1000 | > 1000 | > 1000 | > 1000 | > 1000 | > 1000 | > 1000 | > 1000 | > 1000 | 476
13 | CCCN(CCC)C(=O)C(C)c1c(-c2ccc(Cl)cc2)[nH]c2ccccc12 (centres undefined) | > 1000 | > 1000 | > 1000 | > 1000 | > 1000 | > 1000 | > 1000 | > 1000 | > 1000 | > 1000 | > 1000 | > 1000 | > 1000 | > 1000 | 800
14 | CCN(CC)C(=O)Cc1c(-c2ccccc2)[nH]c2ccccc12 | > 1000 | > 1000 | > 1000 | > 1000 | > 1000 | > 1000 | > 1000 | > 1000 | > 1000 | > 1000 | > 1000 | > 1000 | > 1000 | > 1000 | 156
15 | CCCN(CCC)C(=O)Cc1c(-c2cccc(Cl)c2)[nH]c2ccccc12 | > 1000 | > 1000 | > 1000 | > 1000 | > 1000 | > 1000 | > 1000 | > 1000 | > 1000 | > 1000 | > 1000 | > 1000 | > 1000 | > 1000 | 678
16 | CCCN(CCC)C(=O)Cc1c(-c2cccs2)[nH]c2ccc(Cl)cc12 | > 1000 | > 1000 | > 1000 | > 1000 | > 1000 | > 1000 | > 1000 | > 1000 | > 1000 | > 1000 | > 1000 | > 1000 | > 1000 | > 1000 | 78
17 | O=C1Cc2c([nH]c3ccccc23)-c2ccccc2N1 [PAULLONE] | > 1000 | > 1000 | > 1000 | > 1000 | > 1000 | > 1000 | > 1000 | > 1000 | > 1000 | > 1000 | > 1000 | > 1000 | > 1000 | > 1000 | 
